Results as given in PubChem BioAssay AID602345 (The Scripps Research Institute Molecular Screening Center, 2012).
Activity calls are given as the source filed them.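 Rule for the calls: active = macrophage DAGL beta lipase probe labeling falls at least half after a 5 mg/kg dose in mice; inactive = 5 mg/kg yields less than half inhibition.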

Biological target: Diacylglycerol lipase-beta (Mus musculus) (UniProt Q91WC9)
Assay: macrophage DAGLb activity after compound dosing – gel ABPP, in-gel fluorescence, mouse, peritoneal macrophages, in vivo study, late-stage follow-up (AID 602345)
Settings: C57 mice i.p., gel ABPP HT-01
Method in brief: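 Assay system: DAGLb in peritoneal macrophage membranes from thioglycollate-elicited C57 mice / Amount: macrophage membrane fraction at 1 mg/mL protein / Timing: 4 h in vivo exposure, 30 min probe step at 37 °C / Benchmarks: vehicle-only mice / Measured by: in-gel fluorescence scanning after SDS-PAGE separation / Replicates: two mice per dose group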

Sequence of Diacylglycerol lipase-beta (Mus musculus) (Q91WC9 whole entry, looked up): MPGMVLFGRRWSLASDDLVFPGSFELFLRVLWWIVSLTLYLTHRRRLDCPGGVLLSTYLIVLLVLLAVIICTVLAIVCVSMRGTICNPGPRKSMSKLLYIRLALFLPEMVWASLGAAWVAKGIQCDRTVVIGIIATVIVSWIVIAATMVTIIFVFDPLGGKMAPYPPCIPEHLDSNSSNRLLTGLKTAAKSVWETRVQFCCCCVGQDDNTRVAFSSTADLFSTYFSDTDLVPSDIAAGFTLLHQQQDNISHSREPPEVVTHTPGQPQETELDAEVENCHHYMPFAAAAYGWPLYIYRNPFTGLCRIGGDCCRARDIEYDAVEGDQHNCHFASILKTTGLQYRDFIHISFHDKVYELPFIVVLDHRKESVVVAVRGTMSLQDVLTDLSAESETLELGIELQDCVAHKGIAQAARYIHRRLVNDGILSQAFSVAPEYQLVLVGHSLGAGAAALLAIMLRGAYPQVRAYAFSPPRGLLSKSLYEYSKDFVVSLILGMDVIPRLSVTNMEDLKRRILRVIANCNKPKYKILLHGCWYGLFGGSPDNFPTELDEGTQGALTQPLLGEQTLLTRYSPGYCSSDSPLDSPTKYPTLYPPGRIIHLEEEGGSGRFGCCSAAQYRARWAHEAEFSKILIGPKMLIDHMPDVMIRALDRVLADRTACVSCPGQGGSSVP

Structure (SMILES)	outcome
O=C(N1CCCCC1Cc1ccccc1)n1cc(-c2ccc(-c3ccccc3)cc2)nn1 (stereo not drawn)	active
O=C(N1CCCCC1Cc1ccccc1)n1cc(-c2ccc(-c3ccccc3C(F)(F)F)cc2)nn1 (stereo not drawn)	active
COc1ccccc1-c1ccc(-c2cn(C(=O)N3CCCCC3Cc3ccccc3)nn2)cc1 (stereo not drawn)	active
